Structures are written as SMILES. Activity calls are given as the source filed them. The rule behind the calls is not given here.

Assay [1] concerns the target 80S Ribosome (Homo sapiens) (UniProt P08865+P42677+P62753+P15880+P23396+P61247+P62701+P22090+P46782+P62081+P62241+P46781+P46783+P62280+P25398+P62277+P62263+P62841+P62244+P62249+P08708+P62269+P39019+P60866+P63220+P62266+P62847+P62851+P62854+P62979+P62857+P62273+P62861+P39023+P36578+P46777+Q02878+P18124+P62424+P62917+P32969+P27635+P62906+P62913+P30050+P26373+P40429+P50914+P61313+P18621+Q07020+Q02543+P84098+P46778+P35268+P62829+P62750+P83731+P61254+P61353+P46776+P46779+P47914+P62888+P62899+P62910+P49207+P42766+P18077+Q9Y3U8+P83881+P61927+P61513+P63173+P62891+P62945+P05388+P05386). The experiment in a line: Binding affinity to RPS26 in human NCI-H23 cells at 1 uM by mass spectrometry based pull down assay. Format: cell-based.

The target of assay [2] is Transmembrane protein 263 (Homo sapiens) (UniProt Q8WUH6). The experiment in a line: Binding affinity to TMEM263 in human NCI-H23 cells at 1 uM by mass spectrometry based pull down assay. In kind it is cell-based.
In assay [3] the target is Small COPII coat GTPase SAR1A (Homo sapiens) (UniProt Q9NR31). Kind of assay: Binding affinity to SAR1A in human NCI-H23 cells at 1 uM by mass spectrometry based pull down assay. In kind it is cell-based.
In assay [4] the target is Nuclear receptor-binding factor 2 (Homo sapiens) (UniProt Q96F24). The experiment in a line: Binding affinity to NRBF2 in human NCI-H23 cells at 1 uM by mass spectrometry based pull down assay. In kind it is cell-based.
The target of assay [5] is Myeloid leukemia factor 2 (Homo sapiens) (UniProt Q15773). Kind of assay: Binding affinity to MLF2 in human NCI-H23 cells at 1 uM by mass spectrometry based pull down assay. Format: cell-based.
The target in assay [6] is Aldehyde dehydrogenase family 16 member A1 (Homo sapiens) (UniProt Q8IZ83). The experiment in a line: Binding affinity to ALDH16A1 in human NCI-H23 cells at 1 uM by mass spectrometry based pull down assay. Format: cell-based. In short, it runs like this:
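NCI-H23 or NCI-H358 cells were grown and lysed. Lysates were incubated overnight at 4 °C with 1 μM biotinylated covalent probe or DMSO, then pulled down on streptavidin beads. Proteins were run on polyacrylamide gels and stained with Coomassie. Bands were excised, digested and identified by mass spectrometry.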

For assay [7], the target named is T1, Dual specificity mitogen-activated protein kinase kinase 5 (Homo sapiens) (UniProt Q13163).
T1 sequence (whole entry): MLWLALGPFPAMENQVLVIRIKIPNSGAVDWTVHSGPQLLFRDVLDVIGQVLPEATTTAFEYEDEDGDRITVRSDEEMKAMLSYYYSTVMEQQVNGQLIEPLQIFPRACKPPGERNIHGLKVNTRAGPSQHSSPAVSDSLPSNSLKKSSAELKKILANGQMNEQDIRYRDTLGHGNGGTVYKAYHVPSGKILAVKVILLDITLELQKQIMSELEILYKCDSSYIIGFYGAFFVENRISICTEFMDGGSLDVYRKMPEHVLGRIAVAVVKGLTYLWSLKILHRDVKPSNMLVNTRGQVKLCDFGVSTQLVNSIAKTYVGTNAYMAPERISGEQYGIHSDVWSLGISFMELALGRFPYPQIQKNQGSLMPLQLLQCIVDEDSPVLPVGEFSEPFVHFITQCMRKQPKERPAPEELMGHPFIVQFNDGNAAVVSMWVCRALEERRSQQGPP
The experiment in a line: Binding affinity to MAP2K5 in human NCI-H23 cells at 1 uM by mass spectrometry based pull down assay. Format: cell-based.

The target in assay [8] is Heterogeneous nuclear ribonucleoprotein U (Homo sapiens) (UniProt Q00839). Kind of assay: Binding affinity to HNRNPU in human NCI-H358 cells at 1 uM by mass spectrometry based pull down assay. In kind it is cell-based.
The target in assay [9] is Thioredoxin (Homo sapiens) (UniProt P10599). The experiment in a line: Binding affinity to TXN in human NCI-H358 cells at 1 uM by mass spectrometry based pull down assay. In kind it is cell-based.
Assay [10] concerns the target Coatomer subunit beta (Homo sapiens) (UniProt P53618). The experiment in a line: Binding affinity to COPB1 in human NCI-H358 cells at 1 uM by mass spectrometry based pull down assay. Format: cell-based.
In assay [11] the target is Myosin regulatory light chain 12B (Homo sapiens) (UniProt O14950). Kind of assay: Binding affinity to MYL12B in human NCI-H358 cells at 1 uM by mass spectrometry based pull down assay. In kind it is cell-based.
The target in assay [12] is Trafficking protein particle complex subunit 5 (Homo sapiens) (UniProt Q8IUR0). Kind of assay: Binding affinity to TRAPPC5 in human NCI-H358 cells at 1 uM by mass spectrometry based pull down assay. Format: cell-based.
Assay [13] addresses Uracil-DNA glycosylase (Homo sapiens) (UniProt P13051). The experiment in a line: Binding affinity to UNG in human NCI-H358 cells at 1 uM by mass spectrometry based pull down assay. In kind it is cell-based.
Assay [14] deals with T2, Serine/threonine-protein kinase Chk1 (Homo sapiens) (UniProt O14757).
T2 sequence (whole entry): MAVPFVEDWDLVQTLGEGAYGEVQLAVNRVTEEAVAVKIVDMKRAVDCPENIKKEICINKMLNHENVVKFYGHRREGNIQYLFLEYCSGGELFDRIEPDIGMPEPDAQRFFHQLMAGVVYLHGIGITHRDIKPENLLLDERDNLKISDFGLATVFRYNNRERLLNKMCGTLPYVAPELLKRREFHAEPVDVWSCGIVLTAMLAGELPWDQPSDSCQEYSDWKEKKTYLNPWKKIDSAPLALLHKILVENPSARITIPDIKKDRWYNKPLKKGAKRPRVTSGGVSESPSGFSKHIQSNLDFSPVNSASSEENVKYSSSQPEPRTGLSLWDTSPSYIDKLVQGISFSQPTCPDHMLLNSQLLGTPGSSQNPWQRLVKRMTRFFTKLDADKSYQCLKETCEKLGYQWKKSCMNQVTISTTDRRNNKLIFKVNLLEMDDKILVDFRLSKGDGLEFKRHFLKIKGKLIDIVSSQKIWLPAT
Kind of assay: Binding affinity to CHEK1 in human NCI-H358 cells at 1 uM by mass spectrometry based pull down assay. In kind it is cell-based.

In assay [15] the target is Vinculin (Homo sapiens) (UniProt P18206). The experiment in a line: Binding affinity to VCL in human NCI-H358 cells at 1 uM by mass spectrometry based pull down assay. Format: cell-based.
Assay [16] addresses 6-phosphogluconate dehydrogenase, decarboxylating (Homo sapiens) (UniProt P52209). The experiment in a line: Binding affinity to PGD in human NCI-H358 cells at 1 uM by mass spectrometry based pull down assay.
Assay [17] addresses Platelet-derived growth factor receptor alpha (Homo sapiens) (UniProt P16234). The experiment in a line: Inhibition of human PDGFRA (575 to 1002 residues) expressed in mammalian expression system assessed as enzyme activity at 10 uM by KINOMEScan assay relative to control. Details: scale not given: the % may be the effect or the level left. The method in brief: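 In vitro ATP-site competition binding assay across a panel of 456 kinases, with compound tested at 1 and 10 μM.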

Chain of 6-phosphogluconate dehydrogenase, decarboxylating (Homo sapiens) (P52209 whole entry, looked up, the tested form may be a part): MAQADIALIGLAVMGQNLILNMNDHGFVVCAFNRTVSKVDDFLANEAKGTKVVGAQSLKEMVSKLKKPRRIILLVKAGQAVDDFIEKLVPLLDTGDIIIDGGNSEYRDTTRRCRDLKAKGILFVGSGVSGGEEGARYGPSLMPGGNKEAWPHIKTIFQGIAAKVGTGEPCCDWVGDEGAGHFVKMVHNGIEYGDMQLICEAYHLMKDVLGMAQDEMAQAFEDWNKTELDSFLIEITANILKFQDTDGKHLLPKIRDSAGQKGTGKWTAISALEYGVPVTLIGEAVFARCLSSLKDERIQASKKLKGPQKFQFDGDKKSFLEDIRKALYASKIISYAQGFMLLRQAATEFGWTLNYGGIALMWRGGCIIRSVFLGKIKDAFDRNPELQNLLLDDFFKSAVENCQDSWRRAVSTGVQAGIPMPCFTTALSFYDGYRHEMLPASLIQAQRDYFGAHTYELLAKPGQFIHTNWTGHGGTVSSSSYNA
Chain of Trafficking protein particle complex subunit 5 (Homo sapiens) (Q8IUR0 whole entry, one chain of several): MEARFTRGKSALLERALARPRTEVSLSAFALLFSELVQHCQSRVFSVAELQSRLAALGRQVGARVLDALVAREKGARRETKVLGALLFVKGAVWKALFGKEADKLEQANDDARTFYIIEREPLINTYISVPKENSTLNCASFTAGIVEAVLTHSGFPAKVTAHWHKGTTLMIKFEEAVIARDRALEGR
Chain of Small COPII coat GTPase SAR1A (Homo sapiens) (Q9NR31 whole entry): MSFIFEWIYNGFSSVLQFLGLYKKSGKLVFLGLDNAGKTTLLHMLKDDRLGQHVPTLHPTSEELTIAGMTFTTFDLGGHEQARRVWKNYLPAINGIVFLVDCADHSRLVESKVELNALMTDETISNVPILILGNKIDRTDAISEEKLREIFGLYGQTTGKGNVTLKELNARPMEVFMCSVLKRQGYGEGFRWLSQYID
Chain of Myosin regulatory light chain 12B (Homo sapiens) (O14950 whole entry): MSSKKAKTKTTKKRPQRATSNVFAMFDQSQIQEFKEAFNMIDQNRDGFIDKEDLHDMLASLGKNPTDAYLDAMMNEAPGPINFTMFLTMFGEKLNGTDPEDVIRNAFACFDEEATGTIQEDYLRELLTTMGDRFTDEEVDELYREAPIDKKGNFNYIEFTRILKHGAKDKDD
Chain of Heterogeneous nuclear ribonucleoprotein U (Homo sapiens) (Q00839 whole entry): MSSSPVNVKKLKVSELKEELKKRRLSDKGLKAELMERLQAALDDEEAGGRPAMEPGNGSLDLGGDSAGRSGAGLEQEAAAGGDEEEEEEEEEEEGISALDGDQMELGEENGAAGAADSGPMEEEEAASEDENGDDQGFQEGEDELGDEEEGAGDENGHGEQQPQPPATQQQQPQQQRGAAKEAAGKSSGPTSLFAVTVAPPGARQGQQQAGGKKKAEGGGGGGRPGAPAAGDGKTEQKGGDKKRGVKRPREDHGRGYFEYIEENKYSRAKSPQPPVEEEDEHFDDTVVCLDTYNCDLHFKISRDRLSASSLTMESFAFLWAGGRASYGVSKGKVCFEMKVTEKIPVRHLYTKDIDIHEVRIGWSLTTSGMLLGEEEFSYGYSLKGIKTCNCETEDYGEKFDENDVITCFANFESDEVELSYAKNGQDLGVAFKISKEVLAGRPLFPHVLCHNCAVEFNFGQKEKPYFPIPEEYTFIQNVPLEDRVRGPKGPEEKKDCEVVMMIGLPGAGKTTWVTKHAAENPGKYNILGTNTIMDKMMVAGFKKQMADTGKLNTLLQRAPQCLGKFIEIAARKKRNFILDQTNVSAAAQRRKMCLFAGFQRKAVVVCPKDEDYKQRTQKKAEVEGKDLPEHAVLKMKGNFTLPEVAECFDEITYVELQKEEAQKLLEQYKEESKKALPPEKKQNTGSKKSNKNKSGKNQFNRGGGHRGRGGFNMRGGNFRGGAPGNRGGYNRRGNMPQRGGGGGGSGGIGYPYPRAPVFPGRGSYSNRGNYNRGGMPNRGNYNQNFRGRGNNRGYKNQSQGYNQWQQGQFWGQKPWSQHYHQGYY
Chain of Myeloid leukemia factor 2 (Homo sapiens) (Q15773 whole entry): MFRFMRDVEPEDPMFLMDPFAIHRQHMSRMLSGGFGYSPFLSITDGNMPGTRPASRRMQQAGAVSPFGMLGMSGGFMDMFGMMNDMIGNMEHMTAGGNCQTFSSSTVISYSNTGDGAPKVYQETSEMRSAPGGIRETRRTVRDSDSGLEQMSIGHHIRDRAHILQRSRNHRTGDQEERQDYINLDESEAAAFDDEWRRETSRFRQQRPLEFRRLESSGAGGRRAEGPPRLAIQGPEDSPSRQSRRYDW
Chain of Platelet-derived growth factor receptor alpha (Homo sapiens) (P16234 whole entry, the tested form may be a part): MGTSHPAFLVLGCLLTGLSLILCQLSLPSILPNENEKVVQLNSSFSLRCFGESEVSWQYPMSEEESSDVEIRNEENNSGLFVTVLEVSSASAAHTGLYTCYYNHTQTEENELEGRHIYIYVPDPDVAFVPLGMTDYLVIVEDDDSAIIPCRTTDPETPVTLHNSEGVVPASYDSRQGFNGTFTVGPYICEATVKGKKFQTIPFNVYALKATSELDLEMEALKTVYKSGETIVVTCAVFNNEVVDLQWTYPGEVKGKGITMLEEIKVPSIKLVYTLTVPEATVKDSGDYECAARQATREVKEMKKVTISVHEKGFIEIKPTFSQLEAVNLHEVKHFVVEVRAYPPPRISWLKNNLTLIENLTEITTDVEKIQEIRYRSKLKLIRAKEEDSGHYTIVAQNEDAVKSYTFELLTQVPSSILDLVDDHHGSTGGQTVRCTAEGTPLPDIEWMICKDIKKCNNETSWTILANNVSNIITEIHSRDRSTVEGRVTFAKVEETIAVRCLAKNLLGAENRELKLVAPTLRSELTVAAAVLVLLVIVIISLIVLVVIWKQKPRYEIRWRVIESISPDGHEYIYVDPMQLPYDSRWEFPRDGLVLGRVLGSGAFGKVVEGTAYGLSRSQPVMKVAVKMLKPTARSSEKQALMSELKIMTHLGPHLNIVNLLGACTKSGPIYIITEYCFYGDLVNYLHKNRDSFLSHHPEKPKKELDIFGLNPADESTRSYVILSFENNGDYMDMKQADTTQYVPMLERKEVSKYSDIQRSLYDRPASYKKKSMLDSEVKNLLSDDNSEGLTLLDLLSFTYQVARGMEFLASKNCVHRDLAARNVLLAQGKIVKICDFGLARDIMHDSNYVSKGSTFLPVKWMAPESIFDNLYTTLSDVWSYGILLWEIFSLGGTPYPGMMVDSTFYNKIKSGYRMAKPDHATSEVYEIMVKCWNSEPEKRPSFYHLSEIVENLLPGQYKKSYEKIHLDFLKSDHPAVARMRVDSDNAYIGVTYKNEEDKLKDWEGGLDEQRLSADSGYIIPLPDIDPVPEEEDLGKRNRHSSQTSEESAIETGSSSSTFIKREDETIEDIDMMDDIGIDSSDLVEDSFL
Chain of Thioredoxin (Homo sapiens) (P10599 whole entry): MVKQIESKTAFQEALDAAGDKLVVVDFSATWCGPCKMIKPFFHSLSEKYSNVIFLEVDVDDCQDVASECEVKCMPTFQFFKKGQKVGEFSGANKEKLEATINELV
Chain of Coatomer subunit beta (Homo sapiens) (P53618 whole entry): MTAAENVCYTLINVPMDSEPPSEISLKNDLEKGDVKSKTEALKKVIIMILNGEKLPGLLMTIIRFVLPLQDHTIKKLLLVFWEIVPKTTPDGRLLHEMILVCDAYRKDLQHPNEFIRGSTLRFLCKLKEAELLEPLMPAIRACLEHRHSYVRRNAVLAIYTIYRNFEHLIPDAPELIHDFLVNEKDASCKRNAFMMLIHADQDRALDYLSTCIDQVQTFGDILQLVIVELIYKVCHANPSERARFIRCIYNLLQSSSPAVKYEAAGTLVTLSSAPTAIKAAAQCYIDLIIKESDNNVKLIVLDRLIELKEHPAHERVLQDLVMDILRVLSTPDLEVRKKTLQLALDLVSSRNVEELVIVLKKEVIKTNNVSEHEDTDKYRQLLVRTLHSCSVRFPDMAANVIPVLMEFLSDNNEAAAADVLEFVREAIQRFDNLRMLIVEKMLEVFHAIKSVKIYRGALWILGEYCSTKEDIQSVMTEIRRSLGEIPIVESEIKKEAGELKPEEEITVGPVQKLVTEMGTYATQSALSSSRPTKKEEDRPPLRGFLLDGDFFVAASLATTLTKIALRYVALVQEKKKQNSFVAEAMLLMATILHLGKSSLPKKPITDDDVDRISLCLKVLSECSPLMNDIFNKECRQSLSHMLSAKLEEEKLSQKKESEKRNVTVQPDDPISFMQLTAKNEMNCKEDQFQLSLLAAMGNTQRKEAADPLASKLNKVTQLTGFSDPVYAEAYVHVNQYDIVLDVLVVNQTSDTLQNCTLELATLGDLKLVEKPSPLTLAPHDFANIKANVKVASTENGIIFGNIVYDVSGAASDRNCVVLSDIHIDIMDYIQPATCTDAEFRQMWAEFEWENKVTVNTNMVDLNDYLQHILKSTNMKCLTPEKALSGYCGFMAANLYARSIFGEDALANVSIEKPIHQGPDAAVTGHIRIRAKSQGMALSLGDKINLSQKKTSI
Chain of Uracil-DNA glycosylase (Homo sapiens) (P13051 whole entry): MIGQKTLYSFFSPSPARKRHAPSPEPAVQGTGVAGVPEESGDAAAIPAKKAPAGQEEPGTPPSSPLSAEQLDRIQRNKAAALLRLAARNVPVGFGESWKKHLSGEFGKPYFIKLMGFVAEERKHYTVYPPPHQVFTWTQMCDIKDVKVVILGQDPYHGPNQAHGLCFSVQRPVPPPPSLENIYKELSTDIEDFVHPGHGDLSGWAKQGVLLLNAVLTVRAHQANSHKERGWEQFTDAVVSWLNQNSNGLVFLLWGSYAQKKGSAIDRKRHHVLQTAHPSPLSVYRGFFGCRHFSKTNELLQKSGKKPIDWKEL

As to `C=CC(=O)Nc1ccccc1Nc1nc(Nc2ccc(N3CCN(CCOCCOCCOCCNC(=O)CCCC[C@@H]4SC[C@@H]5NC(=O)N[C@@H]54)CC3)cc2)ncc1Cl`, the result in [1], in assay [2], in assay [3], in [4], in assay [5] and in [6] was Active. Moreover, the outcome in assay [7], in assay [8], in assay [9], in [10], in assay [11] and in [12] was Active. The result in [13], in [14], in assay [15] and in assay [16] was Active.

As for `COc1cc(O)c2c(c1)/C=C/C[C@H](O)[C@H](O)C(=O)/C=C\C[C@H](C)OC2=O`, the Activity in [17] is 1.4%.

Values taken from ChEMBL document CHEMBL4118021, “Studies of TAK1-centered polypharmacology with novel covalent TAK1 inhibitors” (Bioorg Med Chem, 2017).
